Source: ChEMBL document CHEMBL3244038, “Synthesis and analgesic activity of human beta-endorphin” (1977)
Active and inactive are the calls of the source.

Legend:
[1] = system: Mus musculus; experiment: Potency index, ratio of morphine AD50 to compound AD50 for analgesic activity in iv dosed ICR mouse assessed as inhibition of heat stimulus-induced tail flick response; type: functional
[2] = system: Mus musculus; experiment: Analgesic activity in icv dosed ICR mouse assessed as inhibition of heat stimulus-induced tail flick response measured for 30 to 60 mins; type: functional, organism-based
How it was run: (§1)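 Male ICR mice, 25-30 g. Peptide given icv (5 µl) over a dose range of 0.09-0.38 µg/mouse. Tail-flick latency was measured against noxious heat with a 10 s cutoff. Control latency was the mean of two pre-drug readings. Percent analgesia = (T1−T0)/(T2−T0)×100. For line 2, naloxone 1 mg/kg sc was given 10 min after the peptide. Mean ± SEM.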

[3] = system: Mus musculus; experiment: Analgesic activity in ICR mouse assessed as inhibition of heat stimulus-induced tail flick response at 0.38 ug, icv administered opiate antagonist naloxone at 10 mins post compound treatment measured for 30 to 60 mins; type: functional, organism-based; how it was run: as §1
[4] = system: Mus musculus; experiment: Potency index, ratio of morphine AD50 to compound AD50 for analgesic activity in icv dosed ICR mouse assessed as inhibition of heat stimulus-induced tail flick response; type: functional
[5] = system: Mus musculus; experiment: Analgesic activity in ICR mouse assessed as inhibition of acetic acid-induced writhing response at 0.38 ug, icv administered 5 mins prior to acetic acid challenge measured for 15 mins; type: functional, organism-based
How it was run: (§2)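 Male ICR mice, 25-30 g. Peptide given icv (5 µl) 5 min before i.p. 0.6% acetic acid (0.1 ml/10 g body weight). Writhes counted over 15 min.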

[6] = system: Mus musculus; experiment: Potency index, ratio of morphine AD50 to compound AD50 for analgesic activity in icv dosed ICR mouse assessed as inhibition of acetic acid-induced writhing response; type: functional
[7] = system: Mus musculus; experiment: Analgesic activity in icv dosed ICR mouse assessed as inhibition of thermal stimulus-induced response by hot-plate test in presence of opiate antagonist naloxone; type: functional, organism-based
[8] = system: Mus musculus; experiment: Analgesic activity in icv dosed ICR mouse assessed as inhibition of thermal stimulus-induced response by hot-plate test; type: functional, organism-based
How it was run: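 Male ICR mice, 25-30 g. Peptide given icv (5 µl). Hot-plate latency with a 60 s cutoff. Control latency was the mean of two pre-drug readings, with test latencies at various times after injection. Percent analgesia = (T1−T0)/(T2−T0)×100.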

[9] = system: Mus musculus; experiment: Analgesic activity in opiate antagonist naloxone-treated ICR mouse assessed as inhibition of acetic acid-induced writhing response at 0.38 ug, icv administered 5 mins prior to acetic acid challenge measured for 15 mins; type: functional, organism-based; how it was run: as §2
[10] = organism: Mus musculus; experiment: Potency index, ratio of morphine AD50 to compound AD50 for analgesic activity in ICR mouse assessed as inhibition of thermal stimulus-induced response by hot-plate test; type: functional
[11] = system: Mus musculus; experiment: Analgesic activity in iv dosed ICR mouse assessed as inhibition of heat stimulus-induced tail flick response measured for 20 to 30 mins; type: functional, organism-based
How it was run: (§3)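 Male ICR mice, 25-30 g. Peptide given iv via the tail vein at 9.4, 18.8 or 28.2 mg/kg. Tail-flick latency to heat with a 10 s cutoff. Percent analgesia calculated against the pre-drug control latency. For line 10, naloxone hydrochloride 1 mg/kg sc was given 5 min before 20.1 mg/kg peptide. Mean ± SEM.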

[12] = system: Mus musculus; experiment: Analgesic activity in opiate antagonist naloxone hydrochloride-treated ICR mouse assessed as inhibition of heat stimulus-induced tail flick response at 20.1 mg/kg, iv measured for 20 to 30 mins; type: functional, organism-based; parameters: dose 20.1 mg/kg; how it was run: as §3
[13] = system: Mus musculus; experiment: Analgesic activity in icv dosed ICR mouse assessed as 50% inhibition of acetic acid-induced writhing response administered 5 mins prior to acetic acid challenge measured for 60 to 90 mins; type: functional
[14] = system: Mus musculus; experiment: Analgesic activity in icv dosed ICR mouse assessed as 50% inhibition of heat stimulus-induced tail flick response measured for 60 to 90 mins; type: functional
How it was run: (§4)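 Male ICR mice, 25-30 g. Tail-flick latency to heat with a 10 s cutoff. A twofold increase in latency over the pre-drug control was the quantal criterion. AD50 with 95% confidence limits by Litchfield-Wilcoxon.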

[15] = system: Mus musculus; experiment: Analgesic activity in icv dosed ICR mouse assessed as 50% inhibition of thermal stimulus-induced response measured for 60 to 90 mins by hot-plate test; type: functional
How it was run: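 Male ICR mice, 25-30 g. Peptide given icv (5 µl). Hot-plate latency with a 60 s cutoff. A twofold increase over the control latency (mean of two pre-drug readings) was the quantal criterion. AD50 with 95% confidence limits by Litchfield-Wilcoxon.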

[16] = system: Mus musculus; experiment: Analgesic activity iv dosed ICR mouse assessed as 50% inhibition of heat stimulus-induced tail flick response measured for 60 to 90 mins; type: functional; how it was run: as §4

Compound	Ratio [1]	inhibition [2]	inhibition [3]	Ratio [4]	inhibition [5]	Ratio [6]	inhibition [7]	inhibition [8]	inhibition [9]	Ratio [10]	inhibition [11]	inhibition [12]	AD50 [13]	AD50 [14]	AD50 [15]	AD50 [16]
CC[C@H](C)[C@H](NC(=O)[C@H](C)NC(=O)[C@H](CC(N)=O)NC(=O)[C@H](CCCCN)NC(=O)[C@H](Cc1ccccc1)NC(=O)[C@H](CC(C)C)NC(=O)[C@@H](NC(=O)[C@@H](NC(=O)[C@H](CC(C)C)NC(=O)[C@@H]1CCCN1C(=O)[C@@H](NC(=O)[C@H](CCC(N)=O)NC(=O)[C@H](CO)NC(=O)[C@H](CCCCN)NC(=O)[C@H](CCC(=O)O)NC(=O)[C@H](CO)NC(=O)[C@@H](NC(=O)[C@H](CCSC)NC(=O)[C@H](Cc1ccccc1)NC(=O)CNC(=O)CNC(=O)[C@@H](N)Cc1ccc(O)cc1)[C@@H](C)O)[C@@H](C)O)C(C)C)[C@@H](C)O)C(=O)N[C@H](C(=O)N[C@@H](CCCCN)C(=O)N[C@@H](CC(N)=O)C(=O)N[C@@H](C)C(=O)N[C@@H](Cc1ccc(O)cc1)C(=O)N[C@@H](CCCCN)C(=O)N[C@@H](CCCCN)C(=O)NCC(=O)N[C@@H](CCC(=O)O)C(=O)O)[C@@H](C)CC	3.4	Dose-dependent effect	inactive	48.4	Active	17.3	inactive	Active	inactive	32.8	Dose-dependent effect	inactive				
H-YGGFMTSEKSQTPLVTLFKNAIIKNAHKKGQ-OH	3.5			33		19.5				17.5						
CN1CC[C@]23c4c5ccc(O)c4O[C@H]2[C@@H](O)C=C[C@H]3[C@H]1C5 [MORPHINE]													0.026 nmol	0.026 nmol	0.031 nmol	3.32 µmol/kg
